We go through two molecules from ChEMBL document CHEMBL1155904, “Synthesis and evaluation of heteroaryl-ketone derivatives as a novel class of VEGFR-2 inhibitors” (Bioorg Med Chem Lett, 2008).

SMILES strings stand for the structures.

Holding throughout (format): ADME, organism-based
What all share (conditions): read-out: Drug uptake

Data set [1] is described as follows: Plasma concentration in mouse at 30 mg/kg, ip after 1 hr. Further details: dose 30 mg/kg, route intraperitoneal. Put shortly: (§1)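 Mice dosed intraperitoneally at 30 mg/kg in a vehicle of 5% ethanol, 5% Tween-80, 5% PEG400 and 85% PBS. Plasma drug concentration measured at set times after injection.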
A short description of data set [2]: Plasma concentration in mouse at 30 mg/kg, po after 1 hr. Also noted: dose 30 mg/kg, route oral.
Data set [3] in a line: Plasma concentration in mouse at 30 mg/kg, ip after 4 hrs. Further details: dose 30 mg/kg, route intraperitoneal. The gist of the method: as §1

With `O=C(c1ccccc1NCc1ccc2ncccc2c1)c1n[nH]c2ccccc12`, the concentration at 1 h was determined as 2400 nM in data set [1] and 1800 nM in data set [2].

`Cc1ccc2c(c1)c(C(=O)c1ccccc1NCc1ccc3ncccc3c1)cn2C`: the concentration at 1 h is 2900 nM in data set [1] and 1800 nM in data set [2]. Besides, the concentration at 4 h in data set [3] was found to be 1100 nM.
